Reference: article PMC3601785 (ACS medicinal chemistry letters, 2012)
Blank lines part the entries; values can stand above or below the molecule they belong to.

Columns and labels:
[1] = pharmacokinetic analysis, single i.v. or i.p. dose; format: in vivo, male CD-1 mice; settings: male, CD-1, mouse, plasma, other: intravenous (i.v.) or intraperitoneal (i.p.)
How it was run: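 Single dose given iv or ip to male CD-1 mice in 1:1:15 Cremophor:EtOH:phosphate-buffered saline. Plasma concentrations used to derive half-life, Cmax, C0 (maximum plasma concentration extrapolated to t = 0) and AUC extrapolated to infinity and normalized to dose in mg/kg.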

[2] = tested on: mitogen-and stress-activated kinase; settings: cited from earlier work
p70 S6 kinase = settings: cited from earlier work
PIM 3 = settings: [ATP] lower than in the RSK assay; cited from earlier work
[3] = tested on: RSK biomarkers (peEF2, cyclin D1, phospho-motif) in MCF-7 cells; test: RSK biomarkers in PMA-stimulated MCF-7 cells by immunoblotting; format: cell-based, human; settings: MCF-7 cells pre-treated with SL0101 (100 μM) or 7 (25 μM), then PMA
How it was run: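 MCF-7 cells pretreated with test compound (reference inhibitor 100 μM; analogue 25 μM) or vehicle, then treated with DMSO or the mitogen PMA. Lysates analysed by immunoblotting for RSK biomarkers, including eEF2 phosphorylation.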

aqueous solubility = format: physicochemical
Aurora B = settings: [ATP] lower than in the RSK assay; cited from earlier work
[4] = biological target: T1, purified, recombinant RSK2 (Homo sapiens, UniProt P51812); test: in vitro kinase assay, inhibition of purified recombinant RSK2; format: biochemical
MCF-7 cells = test: MCF-7 proliferation; format: cell-based, human
How it was run: (§1)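 Test compound added at time 0 at various concentrations. Proliferation read as cellular ATP content after 48 h of treatment. Values expressed as fold proliferation as a percentage of vehicle-treated cells. n = 3 experiments, each in quadruplicate, with SD and Student's t test against vehicle; for MCF-7, also against the reference inhibitor.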

MCF-10A cells = test: MCF-10A proliferation; format: cell-based; settings: various concentrations, 48 h
How it was run: as §1

[5] = biological target: T1, purified, recombinant RSK2; settings: cited from earlier work

T1 sequence (P51812 whole entry, species assumed): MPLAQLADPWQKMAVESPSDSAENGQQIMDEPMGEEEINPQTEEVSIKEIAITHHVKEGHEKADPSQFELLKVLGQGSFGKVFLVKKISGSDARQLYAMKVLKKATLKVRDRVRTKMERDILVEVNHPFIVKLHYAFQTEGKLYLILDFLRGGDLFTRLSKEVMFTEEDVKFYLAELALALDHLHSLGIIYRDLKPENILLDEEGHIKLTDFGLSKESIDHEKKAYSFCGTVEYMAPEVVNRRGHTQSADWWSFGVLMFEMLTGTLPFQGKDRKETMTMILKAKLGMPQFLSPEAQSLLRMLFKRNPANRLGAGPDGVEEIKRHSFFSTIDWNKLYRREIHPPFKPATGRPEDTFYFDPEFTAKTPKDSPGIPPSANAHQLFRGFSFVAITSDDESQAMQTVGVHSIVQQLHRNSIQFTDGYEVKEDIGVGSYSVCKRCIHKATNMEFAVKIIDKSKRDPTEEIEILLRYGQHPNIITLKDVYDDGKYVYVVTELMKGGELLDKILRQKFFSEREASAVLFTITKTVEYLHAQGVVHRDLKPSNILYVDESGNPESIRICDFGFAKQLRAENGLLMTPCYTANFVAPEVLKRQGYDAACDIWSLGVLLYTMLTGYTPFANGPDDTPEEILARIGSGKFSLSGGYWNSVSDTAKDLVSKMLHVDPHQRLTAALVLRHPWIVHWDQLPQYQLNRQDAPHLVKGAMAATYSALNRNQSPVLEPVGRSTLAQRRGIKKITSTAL

- half-life [1]: < 30 min
- solubility (aqueous solubility; carrier of 1:1:15 Cremophor:EtOH:phosphate-buffered saline was required): limited solubility
Compound: CC(=O)O[C@@H]1[C@@H](OC(C)=O)[C@@H](O)[C@H](Oc2c(-c3ccc(O)cc3)oc3cc(O)cc(O)c3c2=O)O[C@H]1C [SL0101]
- inhibition of mitogen-and stress-activated kinase [2]: did not inhibit
- inhibition of p70 S6 kinase (p70 S6 kinase): did not inhibit
- inhibition of PIM 3 (PIM 3): partially inhibit
- cyclin D1 levels [3]: decreased cyclin D1 levels
- intensity of band at ~ 27 kDa, (Lys/Arg)XX(Lys/Arg)X(pSer/pThr) motif antibody [3]: intensity decreases
- peEF2 levels compared to the PMA control [3]: increased peEF2 levels
- inhibition of Aurora B (Aurora B): partially inhibit

Compound: CCC[C@@H]1O[C@@H](Oc2c(-c3ccc(O)cc3)oc3cc(O)cc(O)c3c2=O)[C@H](O)[C@H](O)[C@H]1OC(C)=O [compound 5]
- change of RSK2 IC50 in comparison to the 5″-n-propyl analogue 3 [4]: increased the IC50, but this difference was not statistically significant

- change of RSK2 IC50 in comparison to the 5″-n-propyl analogue 3 [4]: did not alter the IC50
Compound: CCC[C@@H]1O[C@@H](Oc2c(-c3ccc(O)cc3)oc3cc(O)cc(O)c3c2=O)[C@H](OC(C)=O)[C@H](O)[C@H]1OC(C)=O [compound 6]

- solubility (aqueous solubility; aqueous solution): ≤ 25 µM
Compound: CCC[C@@H]1O[C@@H](Oc2c(-c3ccc(O)cc3)oc3cc(O)cc(O)c3c2=O)[C@H](O)[C@H](OC(C)=O)[C@H]1OC(C)=O [compound 7]
- ability to inhibit MCF-7 proliferation, fold better compared to SL0101 (1) (MCF-7 cells): 2 fold
- inhibition of MCF-7 proliferation (MCF-7 cells; various concentrations, 48 h): inhibits MCF-7
- inhibition of MCF-10A proliferation (MCF-10A cells): not MCF-10A proliferation
- cyclin D1 levels [3]: decreased cyclin D1 levels
- intensity of band at ~ 27 kDa, (Lys/Arg)XX(Lys/Arg)X(pSer/pThr) motif antibody [3]: intensity decreases
- peEF2 levels compared to the PMA control [3]: increased peEF2 levels

- change of RSK2 IC50 in comparison to the 5″-n-propyl analogue 3 [4]: doubled the IC50
Compound: CCC[C@@H]1O[C@@H](Oc2c(-c3ccc(O)cc3)oc3cc(O)cc(O)c3c2=O)[C@H](OC(C)=O)[C@H](OC(C)=O)[C@H]1OC(C)=O [compound 8]

Compound: CC1OC(Oc2c(-c3ccc(O)cc3)oc3cc(O)cc(O)c3c2=O)C(O)C(O)C1O (centres unmarked) [deacetylated SL0101]
- potency for RSK inhibition, fold less potent than SL0101 (1) [5]: ~ 10 fold
